Measurements: article PMC4030725 (Molecular pharmaceutics, 2013)
Read-outs that look alike come from different tables or passages of the source.

Assays:
[1] = test system: UGT1A9; conditions: cited from earlier work
[2] = molecular target: T1, BCRP (Homo sapiens, UniProt Q9UNQ0); assay: BCRP-mediated efflux of flavone glucuronides from HeLa-UGT1A9 cells; format: in vitro ADME; conditions: for Log(CLint) / Vmax: BCRP-mediated glucuronide efflux, HeLa-UGT1A9 cells; for Km: efflux kinetic parameter Km, HeLa-UGT1A9 cells (Table 2, unit inferred)
T1 sequence (Q9UNQ0 1-655): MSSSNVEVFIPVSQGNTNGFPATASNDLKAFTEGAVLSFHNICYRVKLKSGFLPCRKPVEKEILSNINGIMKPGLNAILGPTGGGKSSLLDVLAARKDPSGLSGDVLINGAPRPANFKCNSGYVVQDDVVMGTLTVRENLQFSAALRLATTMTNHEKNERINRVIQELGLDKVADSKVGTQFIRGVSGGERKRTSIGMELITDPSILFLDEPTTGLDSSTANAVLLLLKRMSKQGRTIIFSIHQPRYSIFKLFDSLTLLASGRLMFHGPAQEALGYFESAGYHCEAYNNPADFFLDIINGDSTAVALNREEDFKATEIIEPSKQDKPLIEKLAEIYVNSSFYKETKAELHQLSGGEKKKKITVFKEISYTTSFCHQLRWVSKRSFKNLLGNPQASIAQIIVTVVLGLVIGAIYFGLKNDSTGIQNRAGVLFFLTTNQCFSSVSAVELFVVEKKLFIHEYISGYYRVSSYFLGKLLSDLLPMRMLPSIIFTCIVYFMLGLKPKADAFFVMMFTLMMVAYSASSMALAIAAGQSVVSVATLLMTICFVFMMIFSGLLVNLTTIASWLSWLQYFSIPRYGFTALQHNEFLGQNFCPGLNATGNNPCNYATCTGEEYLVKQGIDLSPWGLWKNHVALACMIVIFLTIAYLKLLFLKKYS
Summary of the method: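 HeLa cells stably expressing UGT1A9 were used 3 days post-seeding and washed twice with 37°C HBSS (pH 7.4). They were loaded at 37°C with a mono- or dihydroxyflavone aglycone in HBSS, diluted from a 100X DMSO/methanol (1:4) stock. Medium was sampled within the linear time range, quenched with acetonitrile/acetic acid and analysed by UPLC-DAD. Rates (pmol/min/mg protein) were fitted against intracellular glucuronide concentration; CLint = Vmax/Km. n=3.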

[3] = test system: HeLa-UGT1A9 cells; format: in vitro ADME, human; conditions: end of experiment
Summary of the method: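 After the efflux incubation, cells were washed twice with ice-cold HBSS, collected in HBSS and sonicated for 30 min at 4°C. Lysates were centrifuged at 15,500 rpm for 20 min. Supernatant was mixed with acetonitrile/acetic acid stop solution and glucuronides were quantified by UPLC-DAD. Protein was measured by assay kit against a BSA standard, and concentration was calculated assuming a cell volume of 4 μl/mg protein. n=3.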

[4] = test system: HeLa-UGT1A9 cells; assay: Fraction metabolized; format: in vitro ADME, human; conditions: six DHFs compared at five loading concentrations (Fig. 8A)
[5] = molecular target: T2, Human BCRP (Arg482) membrane vesicles (Homo sapiens, UniProt Q9UNQ0); assay: Vesicular transport of HF glucuronides in BCRP-overexpressing membrane vesicles; format: in vitro ADME; conditions: for difference in Km between membrane vesicles and HeLa-UGT1A9 cells: BCRP vesicles vs HeLa-UGT1A9 cells; for Km: efflux kinetic parameter Km, BCRP membrane vesicles (Table 2, unit inferred)
T2 sequence (Q9UNQ0 1-655): T1 sequence (Q9UNQ0 1-655)
Summary of the method: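 Inside-out human BCRP (Arg482) membrane vesicles were incubated with glucuronide substrate and 5 mM ATP, or AMP as control, in 10 mM MgCl₂/10 mM Tris-HCl (pH 7.4). The reaction was stopped with cold buffer, followed by rapid filtration through glass-fibre filters and ice-cold washes. Filters were extracted in 50% methanol with sonication, centrifuged and analysed by UPLC. ATP-dependent transport was taken as ATP minus AMP values.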

[6] = UGT1A9-mediated glucuronidation of the aglycone, ref Wu and Hu [37]
[7] = loading aglycone concentration 0.3125 μM
[8] = loading aglycone concentration 0.625 μM
[9] = loading aglycone concentration 1.25 μM
[10] = loading aglycone concentration 2.5 μM
[11] = loading aglycone concentration 5 μM
[12] = loading aglycone concentration 10 μM
[13] = loading aglycone concentration 15 μM
[14] = loading aglycone concentration 20 μM

SMILES: O=c1cc(-c2ccccc2O)oc2ccccc12 [2′HF, 2′-Hydroxyflavone]
- Km [1, 6]: 0.4 µM
- Log(CLint)′ [1, 6]: 2.27
- Vmax′ [1, 6]: 74.4 pmol/mg/min

SMILES: O=c1c(O)c(-c2ccccc2O)oc2ccccc12 [3,2′DHF, 3,2′-Dihydroxyflavone]
- Km [1, 6]: 0.67 µM
- Log(CLint)′ [1, 6]: 1.89
- Vmax′ [1, 6]: 52 pmol/mg/min

SMILES: O=c1c(O)c(-c2cccc(O)c2)oc2ccccc12 [3,3′ DHF, 3,3′-Dihydroxyflavone]
- Km [1, 6]: 0.11 µM
- Log(CLint)′ [1, 6]: 4.44
- Vmax′ [1, 6]: 3100 pmol/mg/min

SMILES: O=c1c(O)c(-c2ccc(O)cc2)oc2ccccc12 [3,4′DHF, 3,4′-Dihydroxyflavone]
- Km [1, 6]: 0.13 µM
- Vmax′ [1, 6]: 1800 pmol/mg/min

SMILES: O=C(O)[C@H]1O[C@@H](Oc2c(-c3ccc(O)cc3)oc3ccccc3c2=O)[C@H](O)[C@@H](O)[C@@H]1O [3,4′DHF-3-O-G]
- Log(CLint) [2]: 0.38
- Vmax [2]: 86.0 ± 5.4 pmol/mg/min
- Intracellular Con. of DHFs-3-O-G [3, 7]: 2.67 ± 0.09 µM
- Intracellular Con. of DHFs-3-O-G [3, 8]: 14.27 ± 2.00 µM
- Intracellular Con. of HFs-G or DHFs-3-O-G [3, 9]: 71.15 ± 6.11 µM
- Intracellular Con. of HFs-G or DHFs-3-O-G [3, 10]: 241.60 ± 26.10 µM
- Intracellular Con. of HFs-G or DHFs-3-O-G [3, 11]: 645.32 ± 5.81 µM
- Intracellular Con. of HFs-G or DHFs-3-O-G [3, 12]: 715.62 ± 31.7 µM

SMILES: O=c1c(O)c(-c2ccccc2)oc2cccc(O)c12 [3,5 DHF, 3,5-Dihydroxyflavone]
- fmet [4]: least sensitive to the rising concentration
- Km [1, 6]: 0.25 µM
- Log(CLint)′ [1, 6]: 3.88
- Vmax′ [1, 6]: 1900 pmol/mg/min

SMILES: O=C(O)[C@H]1O[C@@H](Oc2c(-c3ccccc3)oc3cccc(O)c3c2=O)[C@H](O)[C@@H](O)[C@@H]1O [3,5DHF-3-O-G]
- Log(CLint) [2]: 0.72
- Vmax [2]: 67.3 ± 6.2 pmol/mg/min
- Intracellular Con. of DHFs-3-O-G [3, 7]: 2.28 ± 0.68 µM
- Intracellular Con. of DHFs-3-O-G [3, 8]: 4.82 ± 0.02 µM
- Intracellular Con. of HFs-G or DHFs-3-O-G [3, 9]: 14.70 ± 2.60 µM
- Intracellular Con. of HFs-G or DHFs-3-O-G [3, 10]: 53.48 ± 3.45 µM
- Intracellular Con. of HFs-G or DHFs-3-O-G [3, 11]: 242.98 ± 9.46 µM
- Intracellular Con. of HFs-G or DHFs-3-O-G [3, 12]: 416.65 ± 12.34 µM

SMILES: O=c1c(O)c(-c2ccccc2)oc2ccc(O)cc12 [3,6DHF, 3,6-Dihydroxyflavone]
- fmet [4]: highest fmet value at all tested concentration
- Km [1, 6]: 0.62 µM
- Log(CLint)′ [1, 6]: 4.34
- Vmax′ [1, 6]: 13000 pmol/mg/min

SMILES: O=c1c(O)c(-c2ccccc2)oc2cc(O)ccc12 [3,7DHF(3-OH), 3,7-Dihydroxyflavone]
- Km [1, 6]: 0.22 µM
- Log(CLint)′ [1, 6]: 4.32
- Vmax′ [1, 6]: 4600 pmol/mg/min

SMILES: O=c1c(O)c(-c2ccccc2)oc2ccccc12 [3HF, 3-Hydroxyflavone]
- Km [1, 6]: 0.3 µM
- Log(CLint)′ [1, 6]: 3.84
- Vmax′ [1, 6]: 2100 pmol/mg/min

SMILES: O=C(O)[C@H]1O[C@@H](Oc2c(-c3ccccc3)oc3ccccc3c2=O)[C@H](O)[C@@H](O)[C@@H]1O [3HF-G]
- Log(CLint) [2]: 1.23
- Vmax [2]: 165.6 ± 10.1 pmol/mg/min
- Km [2]: 9.7 µM
- difference in Km between membrane vesicles and HeLa-UGT1A9 cells [5]: approximately 3 fold
- Km [5]: 29 µM
- Intracellular Con. of HFs-G or DHFs-3-O-G [3, 9]: 7.14 ± 3.02 µM
- Intracellular Con. of HFs-G or DHFs-3-O-G [3, 10]: 38.56 ± 8.36 µM
- Intracellular Con. of HFs-G or DHFs-3-O-G [3, 11]: 206.98 ± 12.39 µM
- Intracellular Con. of HFs-G or DHFs-3-O-G [3, 12]: 335.57 ± 41.55 µM
- Intracellular Con. of HFs-G [3, 13]: 356.82 ± 94.04 µM
- Intracellular Con. of HFs-G [3, 14]: 280.60 ± 28.78 µM

SMILES: O=c1cc(-c2cccc(O)c2)oc2ccccc12 [3′HF, 3′-Hydroxyflavone]
- Km [1, 6]: 2.02 µM
- Log(CLint)′ [1, 6]: 2.66
- Vmax′ [1, 6]: 926 pmol/mg/min

SMILES: O=c1cc(-c2ccc(O)cc2)oc2ccccc12 [4′HF, 4′-Hydroxyflavone]
- Km [1, 6]: 1.46 µM
- Log(CLint)′ [1, 6]: 1.83
- Vmax′ [1, 6]: 98.7 pmol/mg/min

SMILES: O=c1cc(-c2ccccc2)oc2cccc(O)c12 [5HF, 5-Hydroxyflavone]
- Vmax′ [1, 6]: 118 pmol/mg/min
- CLint′(Vmax′/ Km′) [1]: 123 µL/min/mg
- Km [1]: 0.96 µM
- Log(CLint)′ [1]: 2.09

SMILES: O=C(O)[C@H]1O[C@@H](Oc2cccc3oc(-c4ccccc4)cc(=O)c23)[C@H](O)[C@@H](O)[C@@H]1O [5HF-G]
- Log(CLint) [2]: 0.77
- Vmax [2]: 283.4 ± 20.0 pmol/mg/min
- Km [2]: 48.5 µM
- difference in Km between membrane vesicles and HeLa-UGT1A9 cells [5]: > 10 fold
- Km [5]: 2.9 µM
- Intracellular Con. of HFs-G or DHFs-3-O-G [3, 9]: 31.03 ± 0.44 µM
- Intracellular Con. of HFs-G or DHFs-3-O-G [3, 10]: 47.98 ± 3.91 µM
- Intracellular Con. of HFs-G or DHFs-3-O-G [3, 11]: 72.86 ± 2.26 µM
- Intracellular Con. of HFs-G or DHFs-3-O-G [3, 12]: 94.74 ± 11.70 µM
- Intracellular Con. of HFs-G [3, 13]: 18.32 ± 6.47 µM
- Intracellular Con. of HFs-G [3, 14]: 235.51 ± 14.96 µM

SMILES: O=c1cc(-c2ccccc2)oc2ccc(O)cc12 [6HF, 6-Hydroxyflavone]
- Km [1, 6]: 2.27 µM
- Log(CLint)′ [1, 6]: 1.53
- Vmax′ [1, 6]: 76.1 pmol/mg/min

SMILES: O=c1cc(-c2ccccc2)oc2cc(O)ccc12 [7HF, 7-Hydroxyflavone]
- Km [1, 6]: 3.59 µM
- Log(CLint)′ [1, 6]: 3.13
- Vmax′ [1, 6]: 4895 pmol/mg/min
